Test results as given in PubChem BioAssay AID504383 (The Scripps Research Institute Molecular Screening Center, 2011).
In all, about 2,500 compounds went through this assay and about 1,200 (48%) were called active. So high a share suggests a set chosen from earlier hits. This is one part of the list. A number with no mark means an inactive call.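 How the source made its calls: active means mean activation above the low control average plus 3 SD, as set in the primary screen (cut at about 12% in these data); inactive means the rest.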

The molecules below were run against Troponin I, cardiac muscle (Homo sapiens) + Troponin T, cardiac muscle (Homo sapiens) + Troponin C, slow skeletal and cardiac muscles (Homo sapiens) (UniProt P19429+P45379+P63316) (assay: cardiac RTF calcium sensitivity activators, confirmation, biochemical, IANBD-TnC fluorescence, triplicate (AID 504383;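 further: 0% = DMSO at 0.472 mM calcium and 100% = DMSO at 2.9 mM calcium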)). Conditions: IANBD-labeled cardiac RTF, Ca2+ sensitivity fluorescence; at 7.2 µM; hits give high values; scaled from EC20 to saturating calcium; tested at EC20 calcium, 0.472 mM.
Procedure, shortened: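 Material: labelled regulated thin filaments; Reagent: 0.472 mM calcium; Incubation: 15 min compound incubation with filaments at 25 °C; Detection: filament fluorescence intensity; Evaluation: fluorescence increase normalised to calcium controls; Benchmarks: low control EC20 calcium, high control EC100 calcium.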

| Compound | activation |
| --- | --- |
| Fc1ccc(CN2CC[C@H]3C=CCc4cccc(c43)C2)cc1 | 144% (active) |
| O=C1/C(=C/c2cccc(F)c2)Oc2cc(O)ccc21 | 5.33% |
| CCC(=O)Nc1ccc2c(c1)nc(CCN1CCN(C)CC1)n2C | 56% (active) |
| CC(CC(=O)N1CCc2ccccc21)n1cccn1 (stereo not drawn) | 5.25% |
| N#CC12COC3(CCCCC3C1(C#N)C#N)OC2=N (stereo not drawn) | 2.01% |
| Fc1ccc(-c2nc3ccncc3[nH]2)cc1 | 13% (active) |
| CC(=O)/C(C=Nc1noc(C)c1Br)=C(\C)O | 50.2% (active) |
| C=CCn1cc(/C=C/c2cc[n+](C)cc2)c2ccccc21 | 5.8% |
| Cc1cc(/C=C2/C(=O)N(C)C(=S)N2C)ccc1N1CCCC1 | 106% (active) |
| CCNC(=S)NNC(=O)CCn1cc(C)cn1 | 6.76% |
| CCCN1C(=O)S/C(=C\c2ccc(N3CCOCC3)o2)C1=O | 1.26% |
| O=C(CNC(=O)c1cccc(Cl)c1)N/N=C/c1cccnc1 | 11% |
| CN1CC=C2C(C#N)=C(N)C(C#N)(C#N)C(CCc3ccccc3)C2C1 (stereo not drawn) | 46% (active) |
| CCOC(=O)C1=C(C)N=c2s/c(=C\c3ccc(OCC(=O)O)cc3)c(=O)n2C1c1ccc(Cl)cc1 (stereo not drawn) | 14.5% (active) |
| Cn1nc(-c2ccccc2)c2nc3ccccc3nc21 | 8.34% |
| O=C(NCc1cccc(C(F)(F)F)c1)c1cccc2c1C(=O)c1ccc(N3CCC(Cc4ccccc4)CC3)cc1S2(=O)=O | 8.69% |
| Cc1ccc([C@@H]2C3COCC=C3C(C#N)=C(N)C2(C#N)C#N)o1 (stereo partly drawn) | 13.5% (active) |
| COCCN(C(=S)Nc1cccc(OC)c1)C1CCN(C(C)=O)CC1 | 12.8% (active) |
| CC(C)CNC(=S)NC(=O)c1ccccc1Cl | 106% (active) |
| COC(=O)Cn1c(C)c(/C=C/c2cc[n+](C)cc2)c2ccccc21 | 12.8% (active) |
| COc1ccc(OC)c(NC(=S)Nc2ccccc2)c1 | 5.57% |
| COc1ccc(CNC(=O)C(C#N)c2nc3ccccc3nc2N2CCCC2)cc1 (stereo not drawn) | 2.74% |
| COc1cc(OC)c(NC(=O)c2cc3ccccc3cc2O)cc1Cl | 12.7% (active) |
| O=C(O)c1ccc2c(c1)S(=O)(=O)c1ccccc1C2=O | 6.82% |
| O=C(O)c1cc(-c2ccc(/C=C3/SC(=S)N(Cc4ccccc4)C3=O)o2)ccc1Cl | 5.81% |
| CCN(CC)c1ccc2cc(C(=O)Nc3ccccn3)c(=O)oc2c1 | 7.83% |
| Cc1cc(/C=C2/NC(=O)N(Cc3ccccc3F)C2=O)c(C)n1C | 25.1% (active) |
| CCCOc1ccc(N)cc1N | 10.4% |
